Measurements published in ChEMBL document CHEMBL1821590, “Novel dihydropyrimidines and its pyrazole derivatives: synthesis and pharmacological screening” (Eur J Med Chem, 2011).
In brackets after ≈: the same amount, converted by molar mass.

Assays:
Assay type in all cases: functional
Aspergillus niger [1] = experiment: Antimicrobial activity against Aspergillus niger at 25 ug/ml by paper disc method; conditions: read-out: IZ
How it was run: (§1)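 Paper disc method against A. niger and C. albicans, with compounds at 25, 50 and 100 µg/mL. Amphotericin-B as standard.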

Aspergillus niger [2] = experiment: Antimicrobial activity against Aspergillus niger at 50 ug/ml by paper disc method; conditions: read-out: IZ; how it was run: as §1
Escherichia coli [3] = experiment: Antimicrobial activity against Escherichia coli at 50 ug/ml by agar plate diffusion technique; conditions: read-out: IZ
How it was run: (§2)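 Agar plate diffusion against E. coli, P. aeruginosa, S. aureus and B. subtilis, with compounds at 25, 50 and 100 µg/mL. Streptomycin as standard.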

Escherichia coli [4] = experiment: Antimicrobial activity against Escherichia coli at 25 ug/ml by agar plate diffusion technique; conditions: read-out: IZ; how it was run: as §2
[5] = Antioxidant activity assessed as hydrogen peroxide scavenging activity after 10 mins
How it was run: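 H2O2 (20 mM) in PBS pH 7.4. 1 mL of sample or ascorbic acid in methanol (12.5–100 µg/mL) added to 2 mL H2O2 solution. A230 read after 10 min. % inhibition = [1 − (Vt/Vc)] × 100. Triplicate, averaged. IC50 derived from % inhibition across concentrations.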

Escherichia coli [6] = experiment: Antimicrobial activity against Escherichia coli at 100 ug/ml by agar plate diffusion technique; conditions: read-out: IZ; how it was run: as §2
Pseudomonas aeruginosa [7] = experiment: Antimicrobial activity against Pseudomonas aeruginosa at 25 ug/ml by agar plate diffusion technique; conditions: read-out: IZ; how it was run: as §2
[8] = Antioxidant activity assessed as potassium ferricyanide ion reducing power after 20 mins
How it was run: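 Oyaizu method. Samples or ascorbic acid in DMF (12.5–100 µg/mL) mixed with 0.2 M phosphate buffer pH 6.6 and 1% potassium ferricyanide, 20 min at 50 °C. 10% TCA added, centrifuged. Supernatant mixed with water and 0.1% FeCl3, read at 700 nm. % = [(Vt/Vc) − 1] × 100. IC50 derived.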

Metaphire posthuma [9] = experiment: Anthelmintic activity against Pheretima posthuma assessed as time taken for complete parasite paralysis at 0.2% w/v
How it was run: (§3)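 Earthworms (Pheretima posthuma) exposed to test solutions at 0.1, 0.2 and 0.5% w/v; time in minutes to complete paralysis (worms motionless) recorded. Albendazole as standard. Mean of three determinations ± S.D.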

Bacillus subtilis [10] = experiment: Antimicrobial activity against Bacillus subtilis at 25 ug/ml by agar plate diffusion technique; conditions: read-out: IZ; how it was run: as §2
Metaphire posthuma [11] = experiment: Anthelmintic activity against Pheretima posthuma assessed as time taken for parasite death at 0.2% w/v
How it was run: (§4)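 Earthworms (Pheretima posthuma, spelled Perituma posthuma in text) exposed to test compounds at 0.1, 0.2 and 0.5% w/v. Albendazole served as standard, with an untreated control. Paralysis was recorded as the time until worms became motionless, then time to death was recorded, in minutes. Each value is the mean of three determinations with S.D.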

[12] = Antioxidant activity assessed as inhibition of lipid peroxidation using egg lecithin liposomes incubated for 1 hr
How it was run: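 Egg lecithin (3 mg/mL, phosphate buffer pH 7.4) sonicated 10 min to form liposomes. Sample or ascorbic acid (12.5–100 µg/mL) added. Peroxidation induced with FeCl3 and L-ascorbic acid, 1 h at 37 °C. Stopped with HCl/TCA/TBA/BHA, boiled 15 min, centrifuged, supernatant read at 532 nm. Triplicate. % inhibition vs control. IC50 derived.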

Candida albicans [13] = experiment: Antimicrobial activity against Candida albicans at 100 ug/ml by paper disc method; conditions: read-out: IZ; how it was run: as §1
Candida albicans [14] = experiment: Antimicrobial activity against Candida albicans at 50 ug/ml by paper disc method; conditions: read-out: IZ; how it was run: as §1
Pseudomonas aeruginosa [15] = experiment: Antimicrobial activity against Pseudomonas aeruginosa at 50 ug/ml by agar plate diffusion technique; conditions: read-out: IZ; how it was run: as §2
[16] = Antiinflammatory activity assessed as inhibition of albumin denaturation at 100 ug/ml by UV-visible spectrophotometry
How it was run: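 Compounds dissolved in minimal DMF, diluted in PBS pH 7.4 (final DMF <2.5%). 1 mL test solution (100 µg/mL) plus 1 mL 1% albumin in PBS, 15 min at 27 ± 1 °C, then heated 10 min at 60 ± 1 °C. After cooling, turbidity read at 660 nm. % inhibition = [(Vt/Vc) − 1] × 100 against a no-drug control. Triplicate, averaged. Diclofenac standard.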

Aspergillus niger [17] = experiment: Antimicrobial activity against Aspergillus niger at 100 ug/ml by paper disc method; conditions: read-out: IZ; how it was run: as §1
Metaphire posthuma [18] = experiment: Anthelmintic activity against Pheretima posthuma assessed as time taken for complete parasite paralysis at 0.1% w/v; how it was run: as §3
[19] = Antioxidant activity assessed as nitric oxide radical scavenging activity after 150 mins
How it was run: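 10 mM sodium nitroprusside (4 mL), PBS pH 7.4 (1 mL) and sample or ascorbic acid in DMSO (1 mL, 12.5–100 µg/mL), incubated 150 min at 25 °C. Nitrite detected with sulphanilic acid (5 min) then naphthylethylenediamine (30 min, diffused light). Read at […]. Triplicate. % inhibition = [1 − (Vt/Vc)] × 100. IC50 derived from it.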

Bacillus subtilis [20] = experiment: Antimicrobial activity against Bacillus subtilis at 50 ug/ml by agar plate diffusion technique; conditions: read-out: IZ; how it was run: as §2
Bacillus subtilis [21] = experiment: Antimicrobial activity against Bacillus subtilis at 100 ug/ml by agar plate diffusion technique; conditions: read-out: IZ; how it was run: as §2
Metaphire posthuma [22] = experiment: Anthelmintic activity against Pheretima posthuma assessed as time taken for parasite death at 0.5% w/v; how it was run: as §4
Candida albicans [23] = experiment: Antimicrobial activity against Candida albicans at 25 ug/ml by paper disc method; conditions: read-out: IZ; how it was run: as §1
Metaphire posthuma [24] = experiment: Anthelmintic activity against Pheretima posthuma assessed as time taken for complete parasite paralysis at 0.5% w/v; how it was run: as §3
Metaphire posthuma [25] = experiment: Anthelmintic activity against Pheretima posthuma assessed as time taken for parasite death at 0.1% w/v; how it was run: as §4
Pseudomonas aeruginosa [26] = experiment: Antimicrobial activity against Pseudomonas aeruginosa at 100 ug/ml by agar plate diffusion technique; conditions: read-out: IZ; how it was run: as §2
Staphylococcus aureus [27] = experiment: Antimicrobial activity against Staphylococcus aureus at 100 ug/ml by agar plate diffusion technique; conditions: read-out: IZ; how it was run: as §2
Staphylococcus aureus [28] = experiment: Antimicrobial activity against Staphylococcus aureus at 50 ug/ml by agar plate diffusion technique; conditions: read-out: IZ; how it was run: as §2
Staphylococcus aureus [29] = experiment: Antimicrobial activity against Staphylococcus aureus at 25 ug/ml by agar plate diffusion technique; conditions: read-out: IZ; how it was run: as §2

COc1ccc(-c2nc(NN)n(C)c(=O)c2C#N)cc1
zone of inhibition at 25 µg/mL (Aspergillus niger [1]): 8.32 mm
zone of inhibition at 50 µg/mL (Aspergillus niger [2]): 10 mm
zone of inhibition at 50 µg/mL (Escherichia coli [3]): 7.71 mm
zone of inhibition at 25 µg/mL (Escherichia coli [4]): 6.28 mm
IC50 [5]: 32 µg/mL (≈ 118 µM)
zone of inhibition at 100 µg/mL (Escherichia coli [6]): 7.49 mm
zone of inhibition at 25 µg/mL (Pseudomonas aeruginosa [7]): 5 mm
IC50 [8]: 41 µg/mL (≈ 151 µM)
Time (Metaphire posthuma [9]): 45.23 min
zone of inhibition at 25 µg/mL (Bacillus subtilis [10]): 9.26 mm
Time (Metaphire posthuma [11]): 60.22 min
IC50 [12]: 39 µg/mL (≈ 144 µM)
zone of inhibition at 100 µg/mL (Candida albicans [13]): 15.8 mm
zone of inhibition at 50 µg/mL (Candida albicans [14]): 10.7 mm
zone of inhibition at 50 µg/mL (Pseudomonas aeruginosa [15]): 6.96 mm
inhibition [16]: 20.6%
zone of inhibition at 100 µg/mL (Aspergillus niger [17]): 17 mm
Time (Metaphire posthuma [18]): 47.23 min
IC50 [19]: 56 µg/mL (≈ 206 µM)
zone of inhibition at 50 µg/mL (Bacillus subtilis [20]): 10.3 mm
zone of inhibition at 100 µg/mL (Bacillus subtilis [21]): 13.6 mm
Time (Metaphire posthuma [22]): 57.45 min
zone of inhibition at 25 µg/mL (Candida albicans [23]): 8.14 mm
Time (Metaphire posthuma [24]): 42.6 min
Time (Metaphire posthuma [25]): 62.32 min
zone of inhibition at 100 µg/mL (Pseudomonas aeruginosa [26]): 7.21 mm

Cn1c(NN)nc(-c2cccc(O)c2O)c(C#N)c1=O
zone of inhibition at 25 µg/mL (Aspergillus niger [1]): 7.06 mm
zone of inhibition at 50 µg/mL (Aspergillus niger [2]): 8.44 mm
zone of inhibition at 50 µg/mL (Escherichia coli [3]): 8.16 mm
zone of inhibition at 25 µg/mL (Escherichia coli [4]): 8.72 mm
IC50 [5]: 29 µg/mL (≈ 106 µM)
zone of inhibition at 100 µg/mL (Escherichia coli [6]): 10.2 mm
zone of inhibition at 25 µg/mL (Pseudomonas aeruginosa [7]): 8.1 mm
IC50 [8]: 34 µg/mL (≈ 124 µM)
Time (Metaphire posthuma [9]): 48.56 min
zone of inhibition at 25 µg/mL (Bacillus subtilis [10]): 11.5 mm
Time (Metaphire posthuma [11]): 63.98 min
IC50 [12]: 31 µg/mL (≈ 113 µM)
zone of inhibition at 100 µg/mL (Candida albicans [13]): 18.7 mm
zone of inhibition at 50 µg/mL (Candida albicans [14]): 13.8 mm
zone of inhibition at 50 µg/mL (Pseudomonas aeruginosa [15]): 10.1 mm
inhibition [16]: 28.8%
zone of inhibition at 100 µg/mL (Aspergillus niger [17]): 15 mm
Time (Metaphire posthuma [18]): 52.22 min
IC50 [19]: 44 µg/mL (≈ 161 µM)
zone of inhibition at 50 µg/mL (Bacillus subtilis [20]): 14.5 mm
zone of inhibition at 100 µg/mL (Bacillus subtilis [21]): 22.1 mm
Time (Metaphire posthuma [22]): 60.27 min
zone of inhibition at 25 µg/mL (Candida albicans [23]): 9.35 mm
Time (Metaphire posthuma [24]): 45.65 min
Time (Metaphire posthuma [25]): 66.22 min
zone of inhibition at 100 µg/mL (Pseudomonas aeruginosa [26]): 12.9 mm

COc1cccc(-c2nc(SC)n(C)c(=O)c2C#N)c1OC
zone of inhibition at 25 µg/mL (Aspergillus niger [1]): 9.25 mm
zone of inhibition at 50 µg/mL (Aspergillus niger [2]): 12 mm
IC50 [5]: 43 µg/mL (≈ 135 µM)
zone of inhibition at 25 µg/mL (Pseudomonas aeruginosa [7]): 5.86 mm
IC50 [8]: 54 µg/mL (≈ 170 µM)
Time (Metaphire posthuma [9]): 57.18 min
zone of inhibition at 25 µg/mL (Bacillus subtilis [10]): 10.4 mm
Time (Metaphire posthuma [11]): 60.44 min
IC50 [12]: 48 µg/mL (≈ 151 µM)
zone of inhibition at 100 µg/mL (Candida albicans [13]): 19.5 mm
zone of inhibition at 50 µg/mL (Candida albicans [14]): 13 mm
zone of inhibition at 50 µg/mL (Pseudomonas aeruginosa [15]): 8.25 mm
inhibition [16]: 38.2%
zone of inhibition at 100 µg/mL (Aspergillus niger [17]): 19.7 mm
Time (Metaphire posthuma [18]): 75.54 min
IC50 [19]: 67 µg/mL (≈ 211 µM)
zone of inhibition at 50 µg/mL (Bacillus subtilis [20]): 14.4 mm
zone of inhibition at 100 µg/mL (Bacillus subtilis [21]): 20.3 mm
Time (Metaphire posthuma [22]): 56.08 min
zone of inhibition at 25 µg/mL (Candida albicans [23]): 10.5 mm
Time (Metaphire posthuma [24]): 41.47 min
Time (Metaphire posthuma [25]): 83.02 min
zone of inhibition at 100 µg/mL (Pseudomonas aeruginosa [26]): 9.93 mm

O=C1O[C@H]([C@@H](O)CO)C(O)=C1O [ASCORBIC ACID]
IC50 [5]: 33 µg/mL (≈ 187 µM)
IC50 [8]: 31 µg/mL (≈ 176 µM)
IC50 [12]: 26 µg/mL (≈ 148 µM)
IC50 [19]: 47 µg/mL (≈ 267 µM)

Cn1c(NN)nc(-c2cccs2)c(C#N)c1=O
zone of inhibition at 25 µg/mL (Aspergillus niger [1]): 10.2 mm
zone of inhibition at 50 µg/mL (Aspergillus niger [2]): 12.8 mm
IC50 [5]: 53 µg/mL (≈ 214 µM)
zone of inhibition at 100 µg/mL (Staphylococcus aureus [27]): 13.4 mm
IC50 [8]: 61 µg/mL (≈ 247 µM)
Time (Metaphire posthuma [9]): 29.13 min
zone of inhibition at 25 µg/mL (Bacillus subtilis [10]): 9.27 mm
Time (Metaphire posthuma [11]): 44.42 min
IC50 [12]: 68 µg/mL (≈ 275 µM)
zone of inhibition at 100 µg/mL (Candida albicans [13]): 15.9 mm
zone of inhibition at 50 µg/mL (Candida albicans [14]): 13.8 mm
inhibition [16]: 36.4%
zone of inhibition at 100 µg/mL (Aspergillus niger [17]): 15.9 mm
Time (Metaphire posthuma [18]): 32.35 min
IC50 [19]: 63 µg/mL (≈ 255 µM)
zone of inhibition at 50 µg/mL (Bacillus subtilis [20]): 10.1 mm
zone of inhibition at 100 µg/mL (Bacillus subtilis [21]): 15.4 mm
zone of inhibition at 50 µg/mL (Staphylococcus aureus [28]): 10.6 mm
Time (Metaphire posthuma [22]): 40.3 min
zone of inhibition at 25 µg/mL (Candida albicans [23]): 10.7 mm
zone of inhibition at 25 µg/mL (Staphylococcus aureus [29]): 9.12 mm
Time (Metaphire posthuma [24]): 26.13 min
Time (Metaphire posthuma [25]): 58.24 min
